Experimental data published in ChEMBL document CHEMBL2401696, “Stereoselective synthesis and anti-proliferative effects on prostate cancer evaluation of 5-substituted-3,4-diphenylfuran-2-ones” (Eur J Med Chem, 2013).
Activity calls are given as the source filed them. The calls are words filed in the database; no cut-off is given here.

Columns and labels:
PC-3 [1] = assay: Antiproliferative activity against human PC3 cells expressing PCDNA after 72 hrs by MTT assay; type: functional, cell-based; details: PC-3, 72 h
How it was run: (§1)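 Cells (PC3 and its PCDNA- and SKP2-transfected lines, DU145) grown in RPMI 1640 with 10% FBS; G418 added for transfected lines. Exponential cells seeded 1 × 10⁴/well, 24 h at 37 °C, then fresh medium with compounds at several concentrations for 72 h. MTT 1–3 h at 37 °C, dissolved in 4% HCl/96% isopropanol, absorbance 570 nm. Triplicate per concentration; IC50 from dose–response curves.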

PC-3 [2] = assay: Antiproliferative activity against human PC3 cells expressing SKP2 after 72 hrs by MTT assay; type: functional, cell-based; details: PC-3, 72 h; how it was run: as §1
[3] = target: T1, Prostaglandin G/H synthase 1 (Ovis aries, UniProt P05979); assay: Inhibition of ovine COX-1 assessed as using arachidonic acid as substrate preincubated for 5 mins prior to substrate addition […] by enzyme immunoassay
T1 sequence (P05979 whole entry): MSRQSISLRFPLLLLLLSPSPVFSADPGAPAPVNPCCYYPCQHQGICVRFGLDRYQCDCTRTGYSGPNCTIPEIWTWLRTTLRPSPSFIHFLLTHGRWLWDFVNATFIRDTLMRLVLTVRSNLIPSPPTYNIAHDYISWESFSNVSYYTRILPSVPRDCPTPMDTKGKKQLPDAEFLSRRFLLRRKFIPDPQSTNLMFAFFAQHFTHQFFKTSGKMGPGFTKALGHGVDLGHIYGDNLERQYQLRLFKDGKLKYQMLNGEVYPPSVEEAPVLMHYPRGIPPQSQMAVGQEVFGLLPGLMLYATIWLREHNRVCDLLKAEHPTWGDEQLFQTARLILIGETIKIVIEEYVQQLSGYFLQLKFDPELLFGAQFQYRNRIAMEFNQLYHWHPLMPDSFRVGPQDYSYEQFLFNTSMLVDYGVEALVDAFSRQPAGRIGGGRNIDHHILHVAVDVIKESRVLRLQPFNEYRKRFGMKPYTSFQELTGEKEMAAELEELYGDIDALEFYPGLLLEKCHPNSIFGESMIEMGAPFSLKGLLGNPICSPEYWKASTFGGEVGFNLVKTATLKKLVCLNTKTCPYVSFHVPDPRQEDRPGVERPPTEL

[4] = target: T2, Prostaglandin G/H synthase 1 (Ovis aries) (UniProt P05979); assay: Inhibition of ovine COX-1 assessed as using arachidonic acid as substrate at 10 uM preincubated for 5 mins prior to substrate addition […] by enzyme immunoassay relative to control
T2 sequence (whole entry): T1 sequence (P05979 whole entry)

[5] = target: T3, Prostaglandin G/H synthase 2 (Ovis aries) (UniProt P79208); assay: Inhibition of ovine COX-2 assessed as using arachidonic acid as substrate at 10 uM preincubated for 5 mins prior to substrate addition measured after 2 hrs by enzyme immunoassay relative to control; details: in the assay text read “after 2 mins” for “after 2 hrs”
T3 sequence (whole entry): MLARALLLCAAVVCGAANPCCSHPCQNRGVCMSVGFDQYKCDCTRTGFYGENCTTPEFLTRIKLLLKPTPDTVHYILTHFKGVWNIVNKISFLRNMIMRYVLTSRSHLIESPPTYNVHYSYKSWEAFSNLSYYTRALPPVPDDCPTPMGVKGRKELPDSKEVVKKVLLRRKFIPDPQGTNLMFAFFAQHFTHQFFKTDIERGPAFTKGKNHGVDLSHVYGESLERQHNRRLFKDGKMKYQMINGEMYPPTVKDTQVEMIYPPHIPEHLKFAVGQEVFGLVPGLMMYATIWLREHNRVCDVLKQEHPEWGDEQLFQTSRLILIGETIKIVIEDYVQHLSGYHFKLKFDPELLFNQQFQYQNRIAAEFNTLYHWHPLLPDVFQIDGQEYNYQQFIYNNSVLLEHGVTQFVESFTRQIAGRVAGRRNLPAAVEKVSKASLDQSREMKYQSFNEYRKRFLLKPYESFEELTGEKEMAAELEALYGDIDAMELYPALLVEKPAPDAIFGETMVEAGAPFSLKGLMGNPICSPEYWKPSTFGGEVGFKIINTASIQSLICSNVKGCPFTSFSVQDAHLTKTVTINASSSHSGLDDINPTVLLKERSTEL
How it was run: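 Ovine COX-1 or COX-2 with heme in 0.1 M Tris-HCl pH 8.0, 5 mM EDTA, 2 mM phenol; compound (0.001–100 µM final, DMSO stocks) preincubated 5 min at 37 °C, then arachidonic acid added, stopped with 1 M HCl after 2 min. PGF2α (SnCl2 reduction) quantified by competitive EIA at 412 nm; % inhibition vs controls; mean of two determinations.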

PC-3 [6] = assay: Antiproliferative activity against human PC3 cells after 72 hrs by MTT assay; type: functional, cell-based; details: PC-3, 72 h; how it was run: as §1
[7] = target: T4, Prostaglandin G/H synthase 2 (Ovis aries, UniProt P79208); assay: Inhibition of ovine COX-2 assessed as using arachidonic acid as substrate preincubated for 5 mins prior to substrate addition measured […] by enzyme immunoassay
T4 sequence (P79208 whole entry): T3 sequence (whole entry)

DU-145 [8] = assay: Antiproliferative activity against human DU145 cells after 72 hrs by MTT assay; type: functional, cell-based; details: DU-145, 72 h; how it was run: as §1
[9] = target: T3, Prostaglandin G/H synthase 2 (Ovis aries); assay: Inhibition of ovine COX-2 assessed as using arachidonic acid as substrate at 10 uM preincubated for 5 mins prior to substrate addition measured after 2 mins by enzyme immunoassay relative to control
DU-145 [10] = assay: Induction of apoptosis in human DU145 cells assessed as formation of apoptotic bodies at 5 to 20 uM after 48 hrs by DAPI staining-based fluorescence microscopic analysis; type: functional, cell-based
How it was run: (§2)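 DU145 seeded 2 × 10⁴ per 60-mm plate, 24 h, then treated 48 h; PBS-washed twice, fixed 3.7% paraformaldehyde 10 min at room temperature, DAPI-stained 10 min at room temperature; nuclei scored for chromatin condensation and apoptotic bodies.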

DU-145 [11] = assay: Induction of apoptosis in human DU145 cells assessed as chromosomal condensation at 5 to 20 uM after 48 hrs by DAPI staining-based fluorescence microscopic analysis; type: functional, cell-based; how it was run: as §2
DU-145 [12] = assay: Cell cycle arrest in human DU145 cells assessed as accumulation at G0/G1 phase after 12 hrs by propidium iodide staining-based flow cytometric analysis; type: functional
DU-145 [13] = assay: Cell cycle arrest in human DU145 cells assessed as accumulation at G2/M phase at 20 uM after 12 hrs by propidium iodide staining-based flow cytometric analysis (reference value: 10.97%); type: functional
DU-145 [14] = assay: Cell cycle arrest in human DU145 cells assessed as accumulation at S phase at 20 uM after 12 hrs by propidium iodide staining-based flow cytometric analysis (reference value: 44.93%); type: functional
DU-145 [15] = assay: Cell cycle arrest in human DU145 cells assessed as accumulation at G0/G1 phase at 20 uM after 12 hrs by propidium iodide staining-based flow cytometric analysis (reference value: 40.91%); type: functional
DU-145 [16] = assay: Cell cycle arrest in human DU145 cells assessed as accumulation at G2/M phase at 15 uM after 12 hrs by propidium iodide staining-based flow cytometric analysis (reference value: 10.97%); type: functional
DU-145 [17] = assay: Cell cycle arrest in human DU145 cells assessed as accumulation at S phase at 15 uM after 12 hrs by propidium iodide staining-based flow cytometric analysis (reference value: 44.93%); type: functional
DU-145 [18] = assay: Cell cycle arrest in human DU145 cells assessed as accumulation at G0/G1 phase at 15 uM after 12 hrs by propidium iodide staining-based flow cytometric analysis (reference value: 40.91%); type: functional
DU-145 [19] = assay: Cell cycle arrest in human DU145 cells assessed as accumulation at G2/M phase at 5 uM after 12 hrs by propidium iodide staining-based flow cytometric analysis (reference value: 10.97%); type: functional
DU-145 [20] = assay: Cell cycle arrest in human DU145 cells assessed as accumulation at S phase at 5 uM after 12 hrs by propidium iodide staining-based flow cytometric analysis (reference value: 44.93%); type: functional
DU-145 [21] = assay: Cell cycle arrest in human DU145 cells assessed as accumulation at G0/G1 phase at 5 uM after 12 hrs by propidium iodide staining-based flow cytometric analysis (reference value: 40.91%); type: functional

Row | Structure (SMILES) | IC50 (PC-3 [1]) [µM] | IC50 (PC-3 [2]) [µM] | inhibition [4] | inhibition [5] | IC50 (PC-3 [6]) [µM] | IC50 [7] [µM] | IC50 (DU-145 [8]) [µM] | inhibition [9] [%] | other results
1 | COc1cc(/C=C2\OC(=O)C(c3ccc(F)cc3)=C2c2ccc(S(C)(=O)=O)cc2)ccc1O | > 50 | 10.7 |  | 43.6% | > 50 | 17.6 | > 50 |  | 
2 | CS(=O)(=O)c1ccc(C2=C(c3ccccc3Cl)C(=O)O/C2=C\c2cccc([N+](=O)[O-])c2)cc1 | > 50 | > 50 | 7.01% |  |  | 7.1 |  | 59.2 | 
3 | CS(=O)(=O)c1ccc(C2=C(c3ccccc3Cl)C(=O)O/C2=C\c2ccc(Cl)cc2)cc1 | > 50 | > 50 | inactive |  |  |  |  | 32.7 | 
4 | COc1ccc(/C=C2\OC(=O)C(c3ccccc3)=C2c2ccc(S(C)(=O)=O)cc2)cc1 | > 50 | > 50 | 65.9% | 16.7% |  |  |  |  | IC50 [3]: 8.2 µM
5 | COc1ccccc1/C=C1\OC(=O)C(c2ccccc2)=C1c1ccc(S(C)(=O)=O)cc1 | > 80 | > 90 | 71% |  |  | 3 |  | 72.6 | IC50 [3]: 3.1 µM
6 | CS(=O)(=O)c1ccc(C2=C(c3ccc(F)cc3)C(=O)OC2)cc1 | > 50 | > 50 | 28.5% | 66.9% |  | 9.2 |  |  | 

Further lines, with some results ahead:

Row | IC50 (PC-3 [1]) [µM] | IC50 (PC-3 [2]) [µM] | inhibition [4] | inhibition [5] | IC50 (PC-3 [6]) [µM] | IC50 [7] [µM] | IC50 (DU-145 [8]) [µM] | inhibition [9] [%] | Structure (SMILES) | other results
7 | > 50 | > 50 | 61.2% | inactive |  |  |  |  | COc1ccc(/C=C2\OC(=O)C(c3ccccc3Cl)=C2c2ccc(S(C)(=O)=O)cc2)cc1 | IC50 [3]: 8.5 µM
8 | 18.2 | 25.1 | inactive | 45.6% | > 50 | 13.9 | > 50 |  | COc1ccccc1/C=C1\OC(=O)C(c2ccc(F)cc2)=C1c1ccc(S(C)(=O)=O)cc1 | 
9 | 40.5 | 15.4 | 18.6% |  | > 50 |  | > 50 | 24.1 | CC(C)=C1OC(=O)C(c2ccccc2Cl)=C1c1ccc(S(C)(=O)=O)cc1 | 
10 | > 50 | 5.48 |  | 59.1% | > 50 | 7.3 | > 50 |  | CS(=O)(=O)c1ccc(C2=C(c3ccccc3Cl)C(=O)O/C2=C\c2ccccc2)cc1 | 
11 | 25.5 | 45.8 | inactive |  | > 50 | 14.6 | > 50 | 44.2 | COc1ccccc1/C=C1\OC(=O)C(c2ccccc2Cl)=C1c1ccc(S(C)(=O)=O)cc1 | 
12 | 5.17 | 5.09 |  | 43.3% | 20 | 12.1 | 25 |  | COC1(C)OC(=O)C(c2ccccc2Cl)=C1c1ccc(S(C)(=O)=O)cc1 (stereo not given) | Activity (DU-145 [10]): Active; Activity (DU-145 [11]): Active; Activity (DU-145 [12]): Dose-dependent effect; Activity (DU-145 [13]): 6.28%; Activity (DU-145 [14]): 27.26%; Activity (DU-145 [15]): 64.51%; Activity (DU-145 [16]): 7.53%; Activity (DU-145 [17]): 29.17%; Activity (DU-145 [18]): 60%; Activity (DU-145 [19]): 10.97%; Activity (DU-145 [20]): 43.24%; Activity (DU-145 [21]): 42.22%
